pKd, pKi: −log10 of the molar value. Blank lines part the entries; values can stand above or below the molecule they belong to.
What was measured:
[1] = target: T1, human histidine triad nucleotide binding protein 1 (hHint1) (Homo sapiens, UniProt P49773); test: stopped-flow fluorescence, burst; assay type: biochemical; conditions: 20 mM HEPES, 1 mM MgCl2, pH 7.2, 25 °C; pre-steady state
Method in brief: (§1)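 Recombinant WT human Hint1 (E. coli BB2, AMP-agarose, desalted) was loaded at 5 μM in one syringe, with substrate in 20 mM HEPES, 1 mM MgCl2, pH 7.2 in the other. Substrate was phosphoramidate (5-60 μM) or acyl adenylate (5-40 μM). Equal volumes were mixed at 25°C. Fluorescence used excitation at 280 nm and a 320 nm cutoff. The burst rate came from a single exponential plus linear term, and Kadenylyl from a nonlinear fit versus [S]. Six experiments were averaged.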

[2] = target: T1, human histidine triad nucleotide binding protein 1 (hHint1); test: stopped-flow catalytic trapping with TpAd; assay type: biochemical
Method in brief: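 Wild-type human Hint1, expressed in E. coli hinT-disrupted strain BB2 and purified on AMP-agarose, at 5 μM in one stopped-flow syringe. It was pre-incubated 10 min with the test compound (0-5000 μM) and then mixed with the tryptamine-releasing phosphoramidate substrate (40 μM). Indole fluorescence was read with excitation at 280 nm through a 320 nm cutoff filter. Test-compound absorbance was kept within 5%.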

[3] = target: T1, human histidine triad nucleotide binding protein 1 (hHint1); test: tryptophan fluorescence titration
[4] = target: T1, human histidine triad nucleotide binding protein 1 (hHint1); test: stopped-flow fluorescence, burst; assay type: biochemical; conditions: 20 mM HEPES, 1 mM MgCl2, pH 7.2, 25 °C; pre-steady state; remark: listed apart in the source
Method in brief: as §1

T1 sequence (P49773 2-126): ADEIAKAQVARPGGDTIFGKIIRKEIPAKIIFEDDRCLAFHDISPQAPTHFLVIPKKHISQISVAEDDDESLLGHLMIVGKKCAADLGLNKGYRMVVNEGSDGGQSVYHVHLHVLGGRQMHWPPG

K^adenylyl [1]: 13 ± 2 µM
SMILES: Nc1ncnc2c1ncn2[C@@H]1O[C@H](COP(=O)(O)NCCc2c[nH]c3ccccc23)[C@@H](O)[C@H]1O [TpAd]

pKi [2]: ~3.70 | pKd [3]: 3.70
SMILES: Nc1ncnc2c1ncn2[C@@H]1O[C@H](COP(=O)(O)O)[C@@H](O)[C@H]1O [AMP]

K^adenylyl [4]: 5 ± 1 µM
SMILES: Nc1ncnc2c1ncn2[C@@H]1O[C@H](COP(=O)(O)OC(=O)CCc2c[nH]c3ccccc23)[C@@H](O)[C@H]1O [AIPA]

— article PMC3835729 (Biochemistry, 2013)
